Measurements taken from ChEMBL document CHEMBL1129957, “Synthesis, antiproliferative and antiviral activity of imidazo[4,5-d]isothiazole nucleosides as 5:5 fused analogs of nebularine and 6-methylpurine ribonucleoside” (J Med Chem, 1997).

Assays:
Human alphaherpesvirus 1 = experiment: Antiviral activity against herpes simplex virus type 1 (HSV-1) by ELISA test; format: functional, organism-based
In short: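 BSC-1 cells (10 000/well) in MEM(E) plus 10% calf serum, incubated overnight at 37 °C, then drug in quadruplicate plus HSV-1 KOS at 100 pfu/well; 3 days at 37 °C; HRP-conjugated rabbit anti-HSV-1 antibody, TMB substrate, absorbance at 450 and 570 nm. Percent reduction versus virus-only control; IC50 by regression on log concentration.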

L1210 = experiment: Antiproliferative activity against murine L1210 cells; format: functional, cell-based; settings: Mus musculus
In short: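 Murine L1210 leukemia cells in Fischer's medium with 10% heat-inactivated horse serum; cells counted at 0, 24, 48, 72, 96 h with compound; growth rate from slope of semilog cell number vs time, as percent of control (doubling time 12 h). IC50 = concentration halving growth rate; average of two or three experiments.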

Human betaherpesvirus 5 = experiment: Antiviral activity against human cytomegalovirus (HCMV) in plaque reduction assay; format: functional, organism-based
In short: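 HFF cells infected with roughly 100 pfu HCMV Towne per cm2; after adsorption, drug in growth medium at four to eight concentrations in duplicate wells; 7 days at 37 °C, crystal violet staining, microscopic plaque counts as percent reduction versus no-drug control. IC50 by regression on log concentration; average of duplicate experiments.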

HFF = experiment: Inhibition against human foreskin fibroblast (HFF) in a visual assay at time of plaque enumeration; format: functional, cell-based
In short: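 Stationary uninfected HFF cells, grown in MEM with 10% fetal bovine serum, inspected microscopically for cytotoxicity, scored visually when plaques were counted in the HCMV plaque assay.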

KB = experiment: Antiproliferative activity against KB cell; format: functional, cell-based; settings: Homo sapiens
In short: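 KB cells seeded at 3000-5000/well, compound added after overnight culture at 37 °C in quadruplicate at six to eight concentrations; 48 h incubation (about two population doublings) in CO2 incubator; ethanol fixation, 0.1% crystal violet stain, eluted dye read at 570 nm. IC50 from linear regression of percent inhibition against log concentration.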

SMILES	IC50 (Human alphaherpesvirus 1)	IC50 (L1210)	IC50 (Human betaherpesvirus 5)	IC50 (KB)	IC50 (HFF)
OC[C@H]1O[C@@H](n2c(SCc3ccccc3)nc3sncc32)C[C@@H]1O	15 µM	2.2 µM	3.2 µM	3 µM	2.1 µM
Cc1nsc2c1nc(SCc1ccccc1)n2[C@@H]1O[C@H](CO)[C@@H](O)[C@H]1O	> 100 µM	> 100 µM	> 100 µM	> 100 µM	> 100 µM
OC[C@H]1O[C@@H](n2c(SCc3ccccc3)nc3cnsc32)C[C@@H]1O	> 100 µM	8 µM	> 100 µM	> 100 µM	> 100 µM
OC[C@H]1OC(n2c(SCc3ccccc3)nc3sncc32)[C@@H](O)[C@@H]1O (stereo not given in full)	> 100 µM	1.5 µM	3.2 µM	3 µM	2.1 µM
Cc1nsc2c1ncn2[C@@H]1O[C@H](CO)[C@@H](O)[C@@H]1O	> 100 µM	> 100 µM	> 100 µM	> 100 µM	> 100 µM
CSc1nc2cnsc2n1[C@@H]1O[C@H](CO)[C@@H](O)[C@H]1O	> 100 µM	> 100 µM	> 100 µM	> 100 µM	> 100 µM
CSc1nc2sncc2n1[C@H]1C[C@H](O)[C@@H](CO)O1	10 µM	20 µM	22 µM	6 µM	15 µM
OC[C@H]1OC(n2c(SCc3ccccc3)nc3cnsc32)[C@@H](O)[C@@H]1O (stereo not given in full)	> 100 µM	> 100 µM	> 100 µM	> 100 µM	> 100 µM
Cc1nsc2c1nc(SCc1ccccc1)n2[C@@H]1O[C@H](CO)[C@@H](O)[C@@H]1O	> 100 µM	> 100 µM	> 100 µM	> 100 µM	> 100 µM
CSc1nc2cnsc2n1[C@@H]1O[C@H](CO)[C@@H](O)[C@@H]1O	100 µM	> 100 µM	> 100 µM	> 100 µM	> 100 µM
CSc1nc2c(C)nsc2n1[C@@H]1O[C@H](CO)[C@@H](O)[C@H]1O	> 100 µM	> 100 µM	> 100 µM	> 100 µM	> 100 µM
CSc1nc2c(C)nsc2[nH]1	60 µM	13 µM	18 µM	60 µM	26 µM
Cc1nsc2c1ncn2[C@H]1C[C@H](O)[C@@H](CO)O1	> 100 µM	> 100 µM	> 100 µM	> 100 µM	> 100 µM

Further lines, with some results ahead:

IC50 (Human alphaherpesvirus 1)	IC50 (L1210)	IC50 (Human betaherpesvirus 5)	IC50 (KB)	SMILES	IC50 (HFF)
> 100 µM	> 100 µM	> 100 µM	> 100 µM	CSc1nc2cnsc2n1[C@H]1C[C@H](O)[C@@H](CO)O1	> 100 µM
60 µM	33 µM	32 µM	30 µM	CSc1nc2snc(C)c2n1[C@H]1C[C@H](O)[C@@H](CO)O1	32 µM
15 µM	0.3 µM	21 µM	0.2 µM	c1ccc(CSc2nc3cnsc3[nH]2)cc1	14 µM
> 100 µM	> 100 µM	> 100 µM	> 100 µM	Cc1nsc2c1nc(SCc1ccccc1)n2[C@H]1C[C@H](O)[C@@H](CO)O1	> 100 µM
> 100 µM	78 µM	> 100 µM	> 100 µM	Cc1nsc2ncn([C@H]3C[C@H](O)[C@@H](CO)O3)c12	> 100 µM
25 µM	11 µM	32 µM	15 µM	CSc1nc2sncc2n1[C@@H]1O[C@H](CO)[C@@H](O)[C@@H]1O	21 µM
45 µM	7 µM	32 µM	15 µM	CSc1nc2cnsc2[nH]1	32 µM
> 100 µM	> 100 µM	> 100 µM	> 100 µM	CSc1nc2c(C)nsc2n1[C@H]1C[C@H](O)[C@@H](CO)O1	> 100 µM
45 µM	7 µM	21 µM	9 µM	Cc1nsc2[nH]c(SCc3ccccc3)nc12	10 µM
> 100 µM	> 100 µM	> 100 µM	> 100 µM	CSc1nc2c(C)nsc2n1[C@@H]1O[C@H](CO)[C@@H](O)[C@@H]1O	> 100 µM
20 µM	8.6 µM	32 µM	15 µM	CSc1nc2sncc2n1[C@@H]1O[C@H](CO)[C@@H](O)[C@H]1O	21 µM
70 µM	100 µM	32 µM	> 100 µM	Cc1nsc2ncn(C3O[C@H](CO)[C@@H](O)[C@H]3O)c12 (stereo not given in full)	32 µM
45 µM	17 µM	32 µM	20 µM	Cc1nsc2[nH]cnc12	32 µM
> 100 µM	10 µM	> 100 µM	90 µM	Cc1nsc2c1ncn2[C@@H]1O[C@H](CO)[C@@H](O)[C@H]1O	150 µM
